Measured values as given in article PMC5647210 (Cancer immunology, immunotherapy : CII, 2017).

Key:
HLA-A2 = conditions: thermal denaturation of peptide-HLA-A2 complexes; cited from earlier work
HCV1406 TCR = assay: Surface plasmon resonance TCR-pMHC binding; conditions: authors' ranges based on SPR KD
[1] = test system: HCV1406 TCR-transduced T-cells; assay: Degranulation CD107a assay; type: cell-based, human; conditions: T2 cells pulsed with 10 μg/mL peptide, 1:1 co-culture, flow cytometry
[2] = test system: HCV1406 TCR-transduced T-cells; assay: IFNγ release at high, intermediate and low antigen density; type: cell-based, human; conditions: peptide-loaded HepG2 cells, 18 hr, ELISA
Method in brief: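 Normal-donor PBL transduced with HCV1406 TCR, CD34-enriched and split into CD4+/CD8+ by immunomagnetic selection. HepG2 targets either peptide-pulsed for 2 h or transduced with NS3:1406–1415 minigene–GFP vectors and sorted for high uniform GFP. Co-culture 1:1, 37 °C, 18 h. IFNγ from 1x105 T-cells measured by ELISA in triplicate (mean, SD). CD4+ vs CD8+ compared by unequal-variance two-sample t-tests.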

| Sequence | Tm of peptide-HLA-A2 (HLA-A2) [°C] | affinity category of TCR-pMHC interaction compared to WT (HCV1406 TCR) | degranulation (surface CD107a) of CD4^+ TCR-transduced T-cells [1] | IFNγ secretion by CD8^+ T-cells, intermediate antigen density [2] |
| --- | --- | --- | --- | --- |
| KLLALGINAV [V1408L] | 61 | moderate affinity | – | – |
| KLTALGINAV [V1408T] | 69 | moderate affinity | blunted compared to WT, I1412L, and V1408L | – |
| KLVALGINAV [WT] | 64 | – | – | strong recognition |
| KLVALGLNAV [I1412L] | – | moderate affinity | – | – |
| KLVALGNNAV [I1412N] | 59 | low affinity | – | – |
| KLVALGVNAV [I1412V] | – | moderate affinity | blunted compared to WT, I1412L, and V1408L | – |
